In PubChem BioAssay:
Active and inactive are the calls of the source.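 How the source made its calls, unless noted: active means Her2 level under about 52% in both replicate screens, with viability over 70% of control (limit read from the data); inconclusive means Her2 under the limit in one screen only, or viability under 70%; inactive means Her2 level above the set limit.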

Tests used:
[1] = reducers of endogenous Her2 protein level, primary screen, SKBR3 breast tumor cells, AlphaScreen, ATP viability (AID 461); settings: 18-24 h, measured here: SKBR3 viability, ATP luminescence, at 10 µM;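 on Her2 level: lower value means less Her2 protein in the cells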;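 on viability: percent of carrier control wells set as 100% viability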
[2] = target: Receptor tyrosine-protein kinase erbB-2 (Homo sapiens) (UniProt P04626); assay: as above; settings: 18-24 h, at 10 µM, stronger effect = lower value
Chain of Receptor tyrosine-protein kinase erbB-2 (Homo sapiens) (P04626 whole entry, looked up): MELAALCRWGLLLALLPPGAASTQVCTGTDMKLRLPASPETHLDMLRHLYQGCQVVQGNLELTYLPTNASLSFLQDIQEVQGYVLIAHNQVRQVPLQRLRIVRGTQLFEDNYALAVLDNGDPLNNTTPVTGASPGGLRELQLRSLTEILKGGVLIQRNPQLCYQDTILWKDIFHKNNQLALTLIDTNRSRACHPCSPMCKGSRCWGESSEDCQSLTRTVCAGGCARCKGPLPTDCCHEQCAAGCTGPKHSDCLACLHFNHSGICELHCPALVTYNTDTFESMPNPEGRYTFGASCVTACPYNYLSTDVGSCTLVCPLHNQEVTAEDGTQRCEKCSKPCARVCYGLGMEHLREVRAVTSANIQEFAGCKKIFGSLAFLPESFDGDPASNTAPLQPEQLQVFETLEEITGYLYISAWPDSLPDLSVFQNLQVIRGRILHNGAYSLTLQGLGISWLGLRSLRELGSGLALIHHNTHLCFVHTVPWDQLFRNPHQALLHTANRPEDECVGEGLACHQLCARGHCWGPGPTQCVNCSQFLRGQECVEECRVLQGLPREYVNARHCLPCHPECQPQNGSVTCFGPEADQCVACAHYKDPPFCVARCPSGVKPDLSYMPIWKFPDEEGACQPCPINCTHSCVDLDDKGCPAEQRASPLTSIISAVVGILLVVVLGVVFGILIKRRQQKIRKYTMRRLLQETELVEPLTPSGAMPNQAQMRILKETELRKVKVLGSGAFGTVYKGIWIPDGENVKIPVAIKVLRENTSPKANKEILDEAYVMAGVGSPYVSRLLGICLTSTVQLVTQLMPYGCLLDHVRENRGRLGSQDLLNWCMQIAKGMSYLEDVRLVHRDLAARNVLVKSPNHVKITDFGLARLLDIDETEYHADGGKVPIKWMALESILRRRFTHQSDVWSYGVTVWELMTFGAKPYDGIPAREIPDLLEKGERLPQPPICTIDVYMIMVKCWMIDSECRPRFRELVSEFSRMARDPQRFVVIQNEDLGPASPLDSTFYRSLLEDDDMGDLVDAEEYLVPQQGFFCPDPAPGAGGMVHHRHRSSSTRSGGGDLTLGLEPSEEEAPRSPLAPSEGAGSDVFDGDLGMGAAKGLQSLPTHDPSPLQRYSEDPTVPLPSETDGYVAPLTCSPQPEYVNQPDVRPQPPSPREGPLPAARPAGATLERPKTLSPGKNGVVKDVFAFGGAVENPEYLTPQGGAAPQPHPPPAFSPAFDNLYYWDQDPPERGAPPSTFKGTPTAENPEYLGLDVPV

[3] = SK-BR-3 cell growth inhibitors, pilot screen, 24 h, human (AID 572;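 active means viability at or below 10% of carrier control in both of two separate runs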;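 further: compound exposure lasted between 18 and 24 h rather than exactly 24 h; 100% = carrier-treated control wells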); settings: SK-BR-3 viability, CellTiter-Glo luminescence, at 10 µM, stronger effect = lower value
[4] = HUVEC growth inhibition – cell-based, human, primary screen (AID 575;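 active means viability at or below 30% in both replicate assays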;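 further: 100% = median of untreated cell wells with 0.1% DMSO on each plate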); settings: HUVEC proliferation, CellTiter-Glo luminescence, 72 h; at 10 µM; stronger effect = lower value
Summary of the method: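 Test system: primary human umbilical vein endothelial cells. Quantity: 1250 cells/well. Compound: single 10 µM dose, 0.1% DMSO, from 5x medium stock. Timing: 72 h treatment at 37 °C. Detection: ATP-based CellTiter-Glo luminescent read. Benchmarks: vehicle and MePR control wells. Format: 384-well plates coated with collagen.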

[5] = growth inhibitors of H69AR lung tumor, primary screen, human, duplicate replicates (AID 580;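 active means viability at or under a set limit in both replicates, limit being median viability minus 3 SD, cut at about 48% in these data, passing the limit was not always enough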;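 further: 100% = mean luminescence of untreated wells and 0% = no signal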); settings: H69AR lung tumor cells viability, ATP luminescence, 72 h; at 10 µM; stronger effect = lower value
[6] = reversal of MRP1-mediated doxorubicin resistance, pilot screen, H69AR cells, doxorubicin co-treatment (AID 601;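 active means viability loss from added drug above about 55%, and viability with drug at most 40%, in both replicates, limit read from the data, passing the limit was not always enough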); settings: CellTiter-Glo, 72 h, at 10 µM; for differential viability (reversal): stronger effect = higher value
[7] = 384-well plate pilot, post-Golgi transport modulator project, inhibition of yeast transport mutant growth (AID 636; in the data active means inhibition above about 31%); settings: absorbance 615 nm, about 18 h, stronger effect = higher value
[8] = growth suppression of yeast trafficking mutant, preliminary HTS, modulators of trafficking downstream of Golgi apparatus project, 1536-format plate, OD 615 nm (AID 637; in the data active means inhibition above about 30%); settings: yeast transport mutant growth, absorbance 615 nm, 18 h; stronger effect = higher value
[9] = H69AR cells + 2 uM doxorubicin, measured here: viability with 2 uM doxorubicin, stronger effect = lower value
[10] = H69AR cells, compound alone cytotoxicity

| SMILES | viability [1] [%] | Her2 level [2] | viability [3] | viability [4] | viability [5] | differential viability (reversal) ([6]; H69AR cells + 2 uM doxorubicin) | viability [6, 9] [%] | viability [6, 10] [%] | inhibition [7] | inhibition [8] |
| --- | --- | --- | --- | --- | --- | --- | --- | --- | --- | --- |
| CCOc1ccc(C(=O)Nc2ccc(N3CCN(C)CC3)cc2)cc1Br | 114 | 93% (inactive) | 114% (inactive) | 2.57% (active) | 81.8% (inactive) | 10.2% (inactive) | 71.7 | 81.8 | -4.67% (inactive) | 12.1% (inactive) |
| Cc1noc(C)c1S(=O)(=O)N1CCC(C(=O)Nc2ccccn2)CC1 | 98 | 81% (inactive) | 98% (inactive) | 105% (inactive) | 89.5% (inactive) | 6.2% (inactive) | 83.3 | 89.5 | -2.11% (inactive) | 0.48% (inactive) |
| CCCCn1c(SCC(=O)Nc2cc(C)on2)nnc1-c1cccnc1 | 96.5 | 111% (inactive) | 96.5% (inactive) | 87.8% (inactive) | 104% (inactive) | -2.12% (inactive) | 106 | 104 | -0.67% (inactive) | 11% (inactive) |
| COc1ccc(C(CC(=O)O)NC(=O)c2ccccc2)cc1OC (stereo not given) | 110 | 101% (inactive) | 110% (inactive) | 94.6% (inactive) | 83.6% (inactive) | -6.46% (inactive) | 90.1 | 83.6 | 0.78% (inactive) | -6.33% (inactive) |
| CC1(C)C(=O)Nc2ccccc2N1C(=O)COC(=O)Cn1cnc2ccccc2c1=O | 110 | 112% (inactive) | 110% (inactive) | 110% (inactive) | 96.3% (inactive) | 1.74% (inactive) | 94.5 | 96.3 | -3.55% (inactive) | -5.5% (inactive) |
| O=c1[nH]c2cccnc2n1Cc1ccco1 | 90 | 88% (inactive) | 90% (inactive) | 107% (inactive) | 97.5% (inactive) | 13.8% (inactive) | 83.8 | 97.5 | -4.32% (inactive) | 0.83% (inactive) |
| COc1ccc(N2CCN(c3ccc(NC(=O)C4CCCCC4)cc3C#N)CC2)cc1 | 98 | 84% (inactive) | 98% (inactive) | 78.6% (inactive) | 93% (inactive) | 2.67% (inactive) | 90.4 | 93 | -1.76% (inactive) | -2.22% (inactive) |
| CN1CC[n+]2cnc3ccccc3c21 | 100 | 92% (inactive) | 100% (inactive) | 108% (inactive) | 97.3% (inactive) | 8.2% (inactive) | 89.1 | 97.3 | -2.24% (inactive) | 6.23% (inactive) |
| O=C(Nc1nccs1)NC(C(F)(F)F)C(F)(F)F | 104 | 87.5% (inactive) | 104% (inactive) | 93% (inactive) | 95.1% (inactive) | -0.09% (inactive) | 95.1 | 95.1 | -6.44% (inactive) | -0.16% (inactive) |
| Cc1cc(C)c(NC(=O)C2CCCN2CCO)c(C)c1 (stereo not given) | 83 | 135% (inactive) | 83% (inactive) | 108% (inactive) | 86.5% (inactive) | -3.78% (inactive) | 90.3 | 86.5 | 0.79% (inactive) | -8.69% (inactive) |
| O=C(NC1CCCC1)c1ccc(S(=O)(=O)N2CCCC2)cc1 | 107 | 120% (inactive) | 107% (inactive) | 103% (inactive) | 87.6% (inactive) | -7.37% (inactive) | 95 | 87.6 | -1.08% (inactive) | 0.83% (inactive) |
| CC(=O)Nc1ccc(Oc2cc(C#N)c(C#N)cc2N2CCCCCC2)cc1 | 108 | 76% (inactive) | 108% (inactive) | 73.5% (inactive) | 89.6% (inactive) | 21.8% (inactive) | 67.8 | 89.6 | -3.03% (inactive) | 0.95% (inactive) |
| COc1ccc(C(=O)NCCCCCC(=O)O)cc1OC | 125 | 99% (inactive) | 125% (inactive) | 90.5% (inactive) | 92.2% (inactive) | -8.78% (inactive) | 101 | 92.2 | -7.24% (inactive) | -3.33% (inactive) |
| Cc1ccc(Cl)cc1N1CCN(C(=O)C2CCCN(S(=O)(=O)c3cnc[nH]3)C2)CC1 (stereo not given) | 86.5 | 99.5% (inactive) | 86.5% (inactive) | 69.8% (inactive) | 83.8% (inactive) | 5.75% (inactive) | 78 | 83.8 | -2.93% (inactive) | -2.62% (inactive) |
| O=C(O)CCCNS(=O)(=O)c1ccc(NCc2ccccc2)c(C(=O)O)c1 | 87 | 94% (inactive) | 87% (inactive) | 92.3% (inactive) | 93% (inactive) | 1.6% (inactive) | 91.4 | 93 | -6.89% (inactive) | 0.83% (inactive) |
| Cc1ccc(Nc2nc(CSc3nnnn3C)cs2)cc1 | 101 | 96% (inactive) | 101% (inactive) | 95.3% (inactive) | 113% (inactive) | 25.7% (inactive) | 87.4 | 113 | -7.24% (inactive) | -1.45% (inactive) |
